Activity calls are given as the source filed them. The rule behind the calls is not given here.
Legend:
[1] = target: T1, GABA-A receptor; alpha-1/beta-2/gamma-2 (Homo sapiens) (UniProt P14867+P47870+P18507); test: (§1) Modulation of recombinant wild type GABAA receptor alpha1beta2gamma2S (unknown origin) expressed in Xenopus laevis oocytes assessed as increase in GABA-evoked chloride current at -70 mV holding potential by two-microelectrode voltage clamp assay; assay type: cell-based
Procedure, shortened: (§2)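 Two-microelectrode voltage clamp of Xenopus laevis oocytes expressing α1β2γ2S GABA_A receptors, held at -70 mV. GABA EC5 (4-5 μM), determined individually for each oocyte, applied for 20 s alone or co-applied with compound at 10 and 100 μM; potentiation of GABA-evoked current measured. Dehydroabietic acid as positive control; mean ± SEM from at least three oocytes and two oocyte batches.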

[2] = target: T2, GABA-A receptor; alpha-1/beta-2/gamma-2 (Homo sapiens, UniProt P14867+P18507+P47870); test: as §1; assay type: cell-based; procedure, shortened: as §2
T2 sequence (P14867 whole entry): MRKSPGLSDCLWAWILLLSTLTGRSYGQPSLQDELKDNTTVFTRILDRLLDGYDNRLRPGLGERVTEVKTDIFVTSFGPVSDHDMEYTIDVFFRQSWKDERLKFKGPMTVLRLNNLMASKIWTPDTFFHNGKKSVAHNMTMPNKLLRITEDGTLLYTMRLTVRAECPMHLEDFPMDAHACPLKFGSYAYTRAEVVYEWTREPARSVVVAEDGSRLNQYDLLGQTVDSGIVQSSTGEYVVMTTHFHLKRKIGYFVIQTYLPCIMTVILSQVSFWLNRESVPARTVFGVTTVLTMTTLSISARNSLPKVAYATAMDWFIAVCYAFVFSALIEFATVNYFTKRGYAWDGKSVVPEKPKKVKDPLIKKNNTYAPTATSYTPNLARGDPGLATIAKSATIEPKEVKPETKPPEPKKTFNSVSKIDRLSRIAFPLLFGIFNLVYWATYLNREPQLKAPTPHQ
T2 sequence (P47870 whole entry): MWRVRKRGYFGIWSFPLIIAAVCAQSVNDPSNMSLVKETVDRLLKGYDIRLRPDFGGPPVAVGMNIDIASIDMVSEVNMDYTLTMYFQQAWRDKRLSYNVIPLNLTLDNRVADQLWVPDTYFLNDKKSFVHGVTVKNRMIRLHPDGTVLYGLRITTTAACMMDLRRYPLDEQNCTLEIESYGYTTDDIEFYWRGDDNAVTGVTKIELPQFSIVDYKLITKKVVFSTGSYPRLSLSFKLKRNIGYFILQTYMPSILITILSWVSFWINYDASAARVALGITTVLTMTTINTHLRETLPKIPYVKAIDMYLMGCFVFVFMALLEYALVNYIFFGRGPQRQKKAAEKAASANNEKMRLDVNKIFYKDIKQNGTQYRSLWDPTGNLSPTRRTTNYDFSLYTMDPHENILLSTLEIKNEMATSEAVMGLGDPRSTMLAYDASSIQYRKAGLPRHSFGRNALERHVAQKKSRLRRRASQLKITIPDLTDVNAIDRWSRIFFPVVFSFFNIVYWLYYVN
T2 sequence (P18507 whole entry): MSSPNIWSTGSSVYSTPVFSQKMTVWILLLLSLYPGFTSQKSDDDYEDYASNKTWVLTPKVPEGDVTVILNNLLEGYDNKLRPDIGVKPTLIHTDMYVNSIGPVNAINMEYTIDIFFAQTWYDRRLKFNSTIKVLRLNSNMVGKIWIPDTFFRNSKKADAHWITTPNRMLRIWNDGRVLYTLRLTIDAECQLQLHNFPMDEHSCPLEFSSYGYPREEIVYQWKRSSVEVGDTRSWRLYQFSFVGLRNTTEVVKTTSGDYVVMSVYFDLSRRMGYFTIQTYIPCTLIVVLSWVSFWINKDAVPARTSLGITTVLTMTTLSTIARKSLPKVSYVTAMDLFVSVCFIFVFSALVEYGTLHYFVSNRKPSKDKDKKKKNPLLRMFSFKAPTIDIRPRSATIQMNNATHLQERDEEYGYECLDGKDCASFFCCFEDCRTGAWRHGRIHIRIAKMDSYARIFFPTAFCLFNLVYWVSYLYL

[3] = target: T1, GABA-A receptor; alpha-1/beta-2/gamma-2 (Homo sapiens); test: Modulation of recombinant wild type GABAA receptor alpha1beta2gamma2S (unknown origin) expressed in Xenopus laevis oocytes assessed as increase in GABA-evoked chloride current at 10 uM at -70 mV holding potential by two-microelectrode voltage clamp assay relative to control; assay type: cell-based
Procedure, shortened: (§3)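 Two-microelectrode voltage clamp at -70 mV on Xenopus laevis oocytes expressing α1β2γ2S GABA-A receptors. GABA EC5 (4-5 μM), set individually for each oocyte, applied for 20 s alone, then co-applied with compound at 10 or 100 μM. Potentiation of GABA-evoked current is reported. Dehydroabietic acid served as positive control. Mean ± SEM from at least three oocytes and two oocyte batches.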

[4] = target: T1, GABA-A receptor; alpha-1/beta-2/gamma-2 (Homo sapiens); test: Modulation of recombinant wild type GABAA receptor alpha1beta2gamma2S (unknown origin) expressed in Xenopus laevis oocytes assessed as increase in GABA-evoked chloride current at 100 uM at -70 mV holding potential by two-microelectrode voltage clamp assay relative to control; assay type: cell-based; procedure, shortened: as §3
A549 = test: Antiproliferative activity against human A549 cells after 48 hrs by SRB assay; assay type: functional; details: A549, 48 h
HBL-100 = test: Antiproliferative activity against human HBL100 cells after 48 hrs by SRB assay; assay type: functional; details: HBL-100, 48 h
HeLa = test: Antiproliferative activity against human HeLa cells after 48 hrs by SRB assay; assay type: functional
SW1573 = test: Antiproliferative activity against human SW1573 cells after 48 hrs by SRB assay; assay type: functional; details: SW1573, 48 h
T47D = test: Antiproliferative activity against human T47D cells after 48 hrs by SRB assay; assay type: functional
WiDr = test: Antiproliferative activity against human WiDr cells after 48 hrs by SRB assay; assay type: functional
[5] = Cytotoxicity against mouse J774 cells assessed as reduction in cell viability after 48 hrs by resazurin dye-based fluorometric analysis
Procedure, shortened: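 The CC50 is taken as the concentration giving a 50% reduction in cell viability of treated cultures compared with untreated cells.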

Leishmania amazonensis [6] = test: Antileishmanial activity against Leishmania amazonensis MHOM/Br/79/Mari promastigotes after 48 hrs by resazurin dye-based fluorometric analysis; assay type: functional, organism-based; details: Leishmania amazonensis, MHOM/Br/79/Mari, 48 h; read-out: IC50
Procedure, shortened: (§4)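 The IC50 is taken as the compound concentration giving a 50% reduction in parasites, reported with SD.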

Leishmania guyanensis [7] = test: Antileishmanial activity against Leishmania guyanensis 141/93 promastigotes after 48 hrs by resazurin dye-based fluorometric analysis; assay type: functional, organism-based; details: Leishmania guyanensis, 141/93, 48 h; read-out: IC50; procedure, shortened: as §4
Leishmania donovani = test: Antileishmanial activity against Leishmania donovani MHOM/IN/80/DD8 promastigotes after 48 hrs by resazurin dye-based fluorometric analysis; assay type: functional, organism-based; details: Leishmania donovani, MHOM/IN/80/DD8, 48 h; procedure, shortened: as §4
Leishmania infantum [8] = test: Antileishmanial activity against Leishmania infantum MCAN/ES/96/BCN150 promastigotes after 48 hrs by resazurin dye-based fluorometric analysis; assay type: functional, organism-based; details: Leishmania infantum, MCAN/ES/96/BCN150, 48 h; read-out: IC50; procedure, shortened: as §4
[9] = Selectivity index, ratio of CC50 for mouse J774 cells to IC50 for Leishmania amazonensis MHOM/Br/79/Mari promastigotes; assay type: toxicity; details: read-out: Ratio CC50/IC50
[10] = Selectivity index, ratio of CC50 for mouse J774 cells to IC50 for Leishmania guyanensis 141/93 promastigotes; assay type: toxicity; details: read-out: Ratio CC50/IC50
[11] = Selectivity index, ratio of CC50 for mouse J774 cells to IC50 for Leishmania donovani MHOM/IN/80/DD8 promastigotes; assay type: toxicity; details: read-out: Ratio CC50/IC50
[12] = Selectivity index, ratio of CC50 for mouse J774 cells to IC50 for Leishmania infantum MCAN/ES/96/BCN150 promastigotes; assay type: toxicity; details: read-out: Ratio CC50/IC50
Leishmania amazonensis [13] = test: Antileishmanial activity against Leishmania amazonensis MHOM/Br/79/Mari amastigotes infected in mouse J774 cells after 48 hrs by resazurin dye-based fluorometric analysis; assay type: functional, organism-based; details: J774, 48 h
Leishmania infantum [14] = test: Antileishmanial activity against Leishmania infantum MCAN/ES/96/BCN150 amastigotes infected in mouse J774 cells after 48 hrs by resazurin dye-based fluorometric analysis; assay type: functional, organism-based; details: MCAN/ES/96/BCN150, J774, 48 h
[15] = Selectivity index, ratio of CC50 for mouse J774 cells to IC50 for Leishmania amazonensis MHOM/Br/79/Mari amastigotes infected in mouse J774 cells; assay type: toxicity, cell-based; details: read-out: Ratio CC50/IC50
Procedure, shortened: (§5)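 CC50: concentration giving 50% reduction of viability in treated cells relative to untreated; IC50: concentration giving 50% reduction in parasites; SI = CC50/IC50.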

[16] = Selectivity index, ratio of CC50 for mouse J774 cells to IC50 for Leishmania infantum MCAN/ES/96/BCN150 amastigotes infected in mouse J774 cells; assay type: toxicity, cell-based; details: read-out: Ratio CC50/IC50; procedure, shortened: as §5
NALM-6 [17] = test: Antiproliferative activity against human NALM6 cells after 72 hrs by CellTiter-Glo luminescent cell viability assay; assay type: functional, cell-based; details: NALM-6, 72 h
[18] = Antiproliferative activity against mouse leukemia cells overexpressing BCR/ABL after 72 hrs by CellTiter-Glo luminescent cell viability assay; assay type: functional, cell-based
KOPN-8 [19] = test: Antiproliferative activity against human KOPN8 cells after 72 hrs by CellTiter-Glo luminescent cell viability assay; assay type: functional, cell-based; details: KOPN-8, 72 h
SUP-B15 = test: Antiproliferative activity against human SUP-B15 cells after 72 hrs by CellTiter-Glo luminescent cell viability assay; assay type: functional, cell-based; details: SUP-B15, 72 h
UoC-B1 = test: Antiproliferative activity against human UOCB1 cells after 72 hrs by CellTiter-Glo luminescent cell viability assay; assay type: functional, cell-based; details: UoC-B1, 72 h
BJ = test: Antiproliferative activity against human BJ cells after 72 hrs by CellTiter-Glo luminescent cell viability assay; assay type: ADME, cell-based
NALM-6 [20] = test: Induction of apoptosis in human NALM6 cells after 24 hrs by Annexin V-FITC/propidium iodide staining-based flow cytometric analysis; assay type: functional, cell-based
Procedure, shortened: (§6)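 Phosphatidylserine exposure read by Annexin V-FITC/propidium iodide flow cytometry; DNA content by PI staining for cell-cycle distribution.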

KOPN-8 [21] = test: Induction of apoptosis in human KOPN8 cells assessed as late apoptotic cells at 20 uM after 32 hrs by Annexin V-FITC/propidium iodide staining-based flow cytometric analysis relative to control; assay type: functional
NALM-6 [22] = test: Cell cycle arrest in human NALM6 cells assessed as accumulation at G0/G1 phase at 10 uM after 24 hrs by propidium iodide staining-based flow cytometric analysis; assay type: functional; procedure, shortened: as §6
NALM-6 [23] = test: Cell cycle arrest in human NALM6 cells assessed as accumulation at G2/M phase at 10 uM after 24 hrs by propidium iodide staining-based flow cytometric analysis; assay type: functional; procedure, shortened: as §6
Leishmania guyanensis [24] = test: Potency index, ratio of miltefosine IC50 to compound IC50 for Leishmania guyanensis 141/93 promastigotes after 48 hrs by resazurin dye-based fluorometric analysis; assay type: functional
[25] = read-out: log(1/IC50) (converted)

| Activity [3] [%] | Activity [4] [%] | SMILES | CC50 at 48 h [5] [µM] | IC50 (Leishmania amazonensis [6]) [µM] | IC50 (Leishmania guyanensis [7]) [µM] | IC50 (Leishmania donovani; read-out: IC50) [µM] | IC50 (Leishmania donovani; [25]) [µM] | IC50 (Leishmania infantum [8]) [µM] | selectivity ratio [9] | selectivity ratio [10] | selectivity ratio [11] | selectivity ratio [12] | also measured |
| --- | --- | --- | --- | --- | --- | --- | --- | --- | --- | --- | --- | --- | --- |
| 187 | 841 | CC(C)C1=CC2=CC[C@H]3[C@](C)(C(=O)O)CCC[C@]3(C)C2CC1 (some centres undefined) |  |  |  |  |  |  |  |  |  |  | Emax [1]: 398%; EC50 [2]: 8.7 µM |
| 2.7 | -2.9 | COC(=O)[C@]1(C)CCC[C@]2(C)c3cc(C(C)=O)c(C(C)C)cc3CC[C@@H]12 | 130 | 11.6 | 14.2 | 14.8 | 14.8 | 2.5 | 11.2 | 9.1 | 8.8 | 51.8 | GI50 (A549): 18 µM; GI50 (HBL-100): 15 µM; GI50 (HeLa): 11 µM; GI50 (SW1573): 11 µM; GI50 (T47D): 10 µM; GI50 (WiDr): 17 µM; IC50 (Leishmania amazonensis [13]): 31.4 µM; IC50 (Leishmania infantum [14]): 37.2 µM; selectivity ratio [15]: 4.1; selectivity ratio [16]: 3.5 |
| -1 | 46.7 | COC(=O)[C@]1(C)CCC[C@]2(C)c3cc(OC(C)=O)c(C(C)C)cc3C(=O)C[C@@H]12 | 17.8 | 0.65 | 1.3 | 4.4 | 4.38 | 0.7 | 27.4 | 13.6 | 4.1 | 25.4 | EC50 (NALM-6 [17]): 10.7 µM; EC50 [18]: 12.2 µM; EC50 (KOPN-8 [19]): 18.5 µM; EC50 (SUP-B15): 21.7 µM; EC50 (UoC-B1): > 40 µM; EC50 (BJ): Non-Toxic; Activity (NALM-6 [20]): Dose-dependent effect; Activity (KOPN-8 [21]): >85%; Activity (NALM-6 [22]): Active; Activity (NALM-6 [23]): Active; Ratio IC50 (Leishmania guyanensis [24]): 13 |
